Experimental data from ChEMBL document CHEMBL4414644, “A New Approach of Mitigating CYP3A4 Induction Led to the Discovery of Potent Hepatitis B Virus (HBV) Capsid Inhibitor with Optimal ADMET Profiles” (J Med Chem, 2019).

Key:
[1] = Cytotoxicity in human HepDE19 cells assessed as reduction in cell viability incubated for 5 days by CCK8 assay; assay type: cell-based
How it was run: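 HepDE19 cells were grown in DMEM-F12 with 10% FBS, penicillin/streptomycin and 0.5 mg/mL G418, then seeded at 5 × 10^3 cells/well. Compound exposure lasted 5 days. Viability was read with CCK-8 after 2 h at 37 °C, measuring OD450 and OD630. CC50 was the concentration killing 50% of cells; duplicate runs.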

[2] = Induction of CYP3A4 gene expression in cryopreserved human hepatocytes assessed as increase in CYP3A4 mRNA level at 10 uM incubated for 24 hrs by qRT-PCR analysis relative to rifampicin; assay type: ADME, cell-based
How it was run: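 Cryopreserved hepatocytes from one human donor were seeded at 1 × 10^6 cells/mL and cultured 24 h in serum-free Williams E. Compounds at 0.1, 1.0 and 10 µM (0.1% DMSO) were added in triplicate for 24 h, with vehicle wells as negative controls. Positive controls were omeprazole for CYP1A2, phenobarbital for CYP2B6 and rifampicin for CYP3A4. mRNA was measured by TaqMan qRT-PCR normalised to PPIA (2^-ΔΔCT) and expressed as % of the positive control.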

Structure (SMILES): COC(=O)C1=C(CN2CCOC[C@H]2C(=O)O)NC(c2nccs2)=N[C@H]1c1ccc(F)c(F)c1
- CC50 at 120 h [1]: > 100 µM
- Activity [2]: 36%

Structure (SMILES): CCOC(=O)C1=C(CN2CCOC[C@H]2C(=O)O)NC(c2nccs2)=N[C@H]1c1ccc(F)c(F)c1F
- CC50 at 120 h [1]: 49 µM
- Activity [2]: 105%

Structure (SMILES): CCOC(=O)C1=C(CN2CCOC[C@H]2C(=O)O)NC(c2nccs2)=N[C@H]1c1ccc(Br)c(F)c1
- CC50 at 120 h [1]: 14 µM
- Activity [2]: 73%

Structure (SMILES): CCOC(=O)C1=C(CN2CCOC[C@H]2C(=O)O)NC(c2nccs2)=N[C@H]1c1ccc(F)cc1
- CC50 at 120 h [1]: 62 µM
- Activity [2]: 85%

Structure (SMILES): CCOC(=O)C1=C(CN2CC(F)(F)C[C@H]2C(=O)O)NC(c2nccs2)=N[C@H]1c1ccc(F)cc1Cl
- CC50 at 120 h [1]: > 100 µM
- Activity [2]: 123%

Structure (SMILES): CCOC(=O)C1=C(CN2CCOC[C@H]2C(=O)O)NC(c2nccs2)=N[C@H]1c1ccc(F)cc1F
- CC50 at 120 h [1]: > 100 µM
- Activity [2]: 135%

Structure (SMILES): CCOC(=O)C1=C(CN2CCOC[C@H]2C(=O)O)NC(c2nccs2)=N[C@H]1c1ccc(F)cc1Cl
- CC50 at 120 h [1]: > 100 µM
- Activity [2]: 173%

Structure (SMILES): COC(=O)C1=C(CN2CC(F)(F)C[C@H]2C(=O)O)NC(c2nccs2)=N[C@H]1c1ccc(F)cc1Cl
- CC50 at 120 h [1]: 65 µM
- Activity [2]: 109%

Structure (SMILES): COC(=O)C1=C(CN2CCOC[C@H]2C(=O)O)NC(c2nccs2)=N[C@H]1c1ccc(C)c(F)c1
- CC50 at 120 h [1]: > 100 µM
